Data published in ChEMBL document CHEMBL4257549, “Design, synthesis and biological evaluation of benzimidazole-rhodanine conjugates as potent topoisomerase II inhibitors” (Medchemcomm, 2018).
Calls of active or inactive are those of the source. The rule behind the calls is not given here.

Columns and labels:
DNA [1] = assay: Induction of Escherichia coli pBR322 DNA intercalation assessed as transformation of topoisomerase1-relaxed pBR322 DNA in to supercoiled DNA at 5 uM preincubated for 10 mins followed by topoisomerase-1 addition and measured after 30 mins by agarose gel electrophoresis method; format: nucleic-acid assay
In short: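 0.1 μg relaxed DNA incubated with compound 10 min at room temperature, then Topo I (1 U) added, 37 °C for 30 min. Stopped with phenol-chloroform and SDS/EDTA. Products resolved on agarose gel in TAE and imaged under UV.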

HL-60 = assay: Cytotoxicity against human HL60 cells after 48 hrs by MTT assay; format: functional, cell-based; conditions: HL-60, 48 h
In short: (§1)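 Cells seeded at 5000 per well, left overnight, then exposed to compound at 0–50 μM for 48 h. MTT (20 μL of 2.5 mg mL−1) added for a further 4 h at 37 °C, formazan dissolved in DMSO, absorbance read at 570 nm. Quadruplicate wells, N > 2 determinations, mean IC50 taken as the concentration reducing cell number to 50%.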

DNA [2] = assay: Induction of Escherichia coli pBR322 DNA intercalation assessed as transformation of topoisomerase1-relaxed pBR322 DNA in to supercoiled DNA at 50 uM preincubated for 10 mins followed by topoisomerase-1 addition and measured after 30 mins by agarose gel electrophoresis method; format: nucleic-acid assay
In short: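 Unwinding: pBR322 first relaxed by Topo I in buffer (50 mM Tris-HCl pH 7.5, 50 mM KCl, 10 mM MgCl2, 0.5 mM DTT, 0.1 mM EDTA, 30 μg/mL BSA). 0.1 μg relaxed DNA preincubated with compound 10 min at room temperature, then Topo I (1 U) added, 30 min at 37 °C. Phenol-chloroform stop, SDS/EDTA added, agarose electrophoresis in TAE, UV imaging.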

Homo sapiens [3] = species on record: Homo sapiens; assay: Inhibition of catalytic activity of human topoisomerase 2 assessed as decrease in levels of linear pBR322 DNA trapped by etoposide at 50 uM after 6 mins by agarose gel electrophoresis
MDA-MB-231 = assay: Cytotoxicity against human MDA-MB-231 cells after 48 hrs by MTT assay; format: functional, cell-based; conditions: MDA-MB-231, 48 h; in short: as §1
Homo sapiens [4] = species on record: Homo sapiens; assay: Inhibition of human topoisomerase 2-mediated pBR322 DNA relaxation at 20 uM after 30 mins by agarose gel electrophoresis
Raji = assay: Cytotoxicity against human Raji cells after 48 hrs by MTT assay; format: functional, cell-based; in short: as §1
PC-3 = assay: Cytotoxicity against human PC3 cells after 48 hrs by MTT assay; format: functional, cell-based; conditions: PC-3, 48 h; in short: as §1
Homo sapiens [5] = species on record: Homo sapiens; assay: Poison activity at human topoisomerase 2 assessed as […] at 50 uM after 6 mins by agarose gel electrophoresis
A549 = assay: Cytotoxicity against human A549 cells after 48 hrs by MTT assay; format: functional, cell-based; conditions: A549, 48 h; in short: as §1
[6] = molecular target: T1, DNA topoisomerase 1 (Homo sapiens) (UniProt P11387); assay: Inhibition of topoisomerase 1 (unknown origin)-mediated pBR322 DNA relaxation at 50 uM after 30 mins by agarose gel electrophoresis
T1 sequence (whole entry): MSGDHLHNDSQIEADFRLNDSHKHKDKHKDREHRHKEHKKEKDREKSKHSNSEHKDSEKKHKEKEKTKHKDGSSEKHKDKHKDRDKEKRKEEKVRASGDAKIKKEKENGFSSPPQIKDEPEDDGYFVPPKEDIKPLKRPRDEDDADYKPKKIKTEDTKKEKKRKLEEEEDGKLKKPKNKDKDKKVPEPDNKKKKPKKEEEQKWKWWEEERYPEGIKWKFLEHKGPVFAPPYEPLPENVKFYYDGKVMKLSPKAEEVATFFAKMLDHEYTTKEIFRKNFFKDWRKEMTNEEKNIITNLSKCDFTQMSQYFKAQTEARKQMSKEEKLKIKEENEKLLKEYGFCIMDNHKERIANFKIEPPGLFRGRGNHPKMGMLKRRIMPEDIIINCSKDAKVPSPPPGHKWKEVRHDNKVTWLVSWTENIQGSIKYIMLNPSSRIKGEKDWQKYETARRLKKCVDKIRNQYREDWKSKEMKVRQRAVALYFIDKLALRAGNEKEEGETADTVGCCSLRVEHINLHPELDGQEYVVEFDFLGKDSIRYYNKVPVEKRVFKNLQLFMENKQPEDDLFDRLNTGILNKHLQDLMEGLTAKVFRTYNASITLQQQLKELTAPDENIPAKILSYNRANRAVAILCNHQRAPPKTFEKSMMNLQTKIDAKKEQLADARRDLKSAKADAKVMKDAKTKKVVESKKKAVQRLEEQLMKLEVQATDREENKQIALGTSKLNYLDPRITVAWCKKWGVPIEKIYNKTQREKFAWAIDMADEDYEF
In short: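 Topo I relaxation of pBR322 with compound at 30 min, 37 °C, camptothecin positive control. Stopped with SDS/bromophenol blue/glycerol dye, run on 1% agarose in TAE for 1.5 h, Ged Red stained, UV visualized.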

HeLa = assay: Cytotoxicity against human HeLa cells after 48 hrs by MTT assay; format: functional, cell-based; in short: as §1
Homo sapiens [7] = species on record: Homo sapiens; assay: Inhibition of human topoisomerase 2-mediated pBR322 DNA relaxation at 10 uM after 30 mins by agarose gel electrophoresis
Homo sapiens [8] = species on record: Homo sapiens; assay: Inhibition of human topoisomerase 2-mediated pBR322 DNA relaxation at 100 uM after 30 mins by agarose gel electrophoresis
Homo sapiens [9] = species on record: Homo sapiens; assay: Poison activity at human topoisomerase 2 assessed as transformation of supercoiled pBR322 DNA to linear pBR322 DNA at 100 uM after 6 mins by agarose gel electrophoresis

Structure (SMILES)	Activity (DNA [1])	IC50 (HL-60) [nM]	Activity (DNA [2])	inhibition (Homo sapiens [3])	IC50 (MDA-MB-231) [nM]	inhibition (Homo sapiens [4])	IC50 (Raji) [nM]	IC50 (PC-3) [nM]	Activity (Homo sapiens [5])	IC50 (A549) [nM]	inhibition [6]	IC50 (HeLa) [nM]	inhibition (Homo sapiens [7])	inhibition (Homo sapiens [8])	Activity (Homo sapiens [9])
CC[n+]1c(-c2ccccc2)c2cc(N)ccc2c2ccc(N)cc21	Active	–	–	–	–	–	–	–	–	–	–	–	–	–	–
O=C(O)CN1C(=O)/C(=C/c2nc3ccccc3n2Cc2ccccc2F)SC1=S	–	210	inactive	Active	330	Active	1230	1860	inactive	2670	inactive	640	Active	–	–
COc1cc([C@@H]2c3cc4c(cc3[C@@H](O[C@@H]3O[C@@H]5CO[C@@H](C)O[C@H]5[C@H](O)[C@H]3O)[C@H]3COC(=O)[C@H]23)OCO4)cc(OC)c1O [ETOPOSIDE]	–	580	–	–	30300	Active	1210	13200	–	2460	–	28600	–	Active	Active
Cc1ccc(Cn2c(/C=C3\SC(=S)N(CC(=O)O)C3=O)nc3ccccc32)cc1	–	540	inactive	Active	1040	Active	960	2640	inactive	3220	inactive	1280	Active	–	–
